# In the library only some 2% were active in any assay of this set; here they are far more common.
# ARNT-TACC3 inh: disruptors of human ARNT/TACC3 interaction; Q9Y6A5; 0.66% of 390,000 active; inhibition, % at 9.99 µM; AlphaScreen His-ARNT PAS-B/GST-TACC3 binding, luminescence; TACC3 fragment carries E629A point mutation;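 active = mean inhibition of replicates at least 50% and at least half of replicates each reaching 50%; inconclusive = half or more replicates reach 50% but mean below 50%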;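 note: 0% = complete ARNT plus TACC3 wells and 100% = ARNT alone without TACC3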
# T cruzi repl: T. cruzi replication inhibition; T. cruzi beta-gal in NIH3T3, luminescence, 90 h; inhibition, % (test concentration not listed); 1.4% of 300,000 active; AID 1885;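 active = mean inhibition across valid replicates above about 55%, limit read from the data; inconclusive = mean below that limit but half or more replicates reach it; inactive = mean below it, under half of replicates reach it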;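 note: signal also drops with host cell toxicity which is not excluded here; 0% = plate median of DMSO wells and 100% = zero luminescence signal; higher percent means less beta-gal luminescence so fewer parasites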
#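 System – NIH/3T3 host cells with β-galactosidase reporter T. cruzi · Doses – single 50 nL compound addition per well in DMSO · Reagent – 5000 T. cruzi trypomastigotes/well · Medium – Low-serum DMEM with 2% FBS · Timing – ≥90 h infection period, 3 h prior cell attachment · Evaluation – parasite load inhibition, % · Technique – GalScreen luminescence, 60 min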
# HIF activator: HIF pathway transcriptional activation | AID 1910 | 0.32% of 300,000 active | activation, % at 7.5 µM (by protocol) | U2OS HRE-luciferase reporter, luminescence; normalized: DMSO 0%, desferrioxamine 100%;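 active = mean activation of at least 10% of the iron chelator positive control signal, with at least half of replicates also reaching 10%; inconclusive = mean and replicate majority disagree about reaching 10%; inactive = mean and most replicates under 10%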
# AI-2 QS mod: modulators of Vibrio harveyi AI-2 quorum sensing system. Vibrio harveyi JMH597 AI-2 luminescence/OD600 ratio, 9 h; active compounds read low; strain lacks LuxN and CqsS sensors; 0 = neutral-control median. activity change, % at 7.5 µM. 0.4% of 300,000 active. AID 2094; in the data active = activity change below about -75%, passing the limit was not always enough; inconclusive = no clear call, values can overlap the other calls;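 note: luminescence divided by OD600 gain over 9 h not by final OD600 alone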
# * hit, by the source's call; ? = inconclusive; · = no result shown.
SMILES,ARNT-TACC3 inh,T cruzi repl,HIF activator,AI-2 QS mod
N=c1c2c(-c3ccccc3)c(-c3ccccc3)n(Cc3ccco3)c2ncn1Cc1ccccc1,6,47,3,40
CC(C)NC(=O)Nc1ccc2c(c1)C(=O)N([C@H](C)CO)C[C@H](C)[C@H](CN(C)C(=O)c1ccncc1)OCCCC[C@H](C)O2,6,·,·,·
CN(C)CCCn1c(-c2ccccc2)nc(=S)c2c1CCCC2,4,59*,0,12
CNC[C@@H]1Oc2c(NC(=O)Nc3ccccc3)cccc2C(=O)N([C@H](C)CO)C[C@@H]1C,1,·,·,·
Cc1ccccc1C(=O)NC1CCN(CC(=O)Nc2ccccc2Cl)CC1,-1,8,-2,9
N#C/C(=N\Nc1ccc(Cl)cc1)C(=O)c1ccccc1,4,-6,1,49
CCCCCn1c(NC(=O)c2ccco2)c(S(=O)(=O)c2ccc(C)cc2)c2nc3ccccc3nc21,0,55*,2,-2
CCOC(=O)C1CCCN(Cc2cccc(Cl)c2)C1 (centres undefined),-8,37,0,8
COc1ccc(-c2cnc3c(c2)C(=O)N([C@@H](C)CO)C[C@H](C)[C@H](CN(C)C(=O)C2CCC2)O3)cc1,-5,·,·,·
CCNC(=O)C[C@@H]1CC[C@H]2[C@@H](COc3ccc(NC(=O)Nc4ccccc4Cl)cc3C(=O)N2C)O1,-1,·,·,·
Cc1ccc2c(c1)c1n[nH]c(=S)nc1n2CCc1ccccc1,-11,69*,0,6
CO[C@@H](CN(C)C(=O)C1CCOCC1)[C@@H](C)CN([C@H](C)CO)S(=O)(=O)c1ccccc1,0,·,·,·
O=[N+]([O-])c1ccc(S(=O)(=O)NCC(c2cccnc2)N2CCc3ccccc32)cc1 (centres undefined),13,70*,1,7
CNC(=O)c1c(NC(=O)c2ccco2)sc(C)c1C,-2,-2,0,17
c1ccc(-c2ccc(-n3ccnc3)cc2)cc1,-23,56*,·,3
C[C@@H](NC(=O)C[C@@H]1C[C@@H]2c3cc(NC(=O)C4CCC4)ccc3O[C@@H]2[C@H](CO)O1)c1ccccc1,-10,·,·,·
COc1ccc(C(=O)OCn2nnc3ccccc3c2=O)cc1OC,-4,-3,0,25
COc1ccc(S(=O)(=O)N[C@@H]2CC[C@@H](CC(=O)N3CCc4ccccc4C3)O[C@H]2CO)cc1,2,·,·,·
C[C@@H]1CN([C@@H](C)CO)C(=O)c2cccc(NC(=O)C3CCOCC3)c2O[C@H]1CN(C)S(=O)(=O)c1cccs1,-13,·,·,·
CCNC(=O)C[C@H]1CC[C@H]2[C@H](COc3ccc(NC(=O)C4CCOCC4)cc3C(=O)N2C)O1,-2,·,·,·
CCCNC(=O)N(C)C[C@@H]1Oc2cc(C3=CCCCC3)ccc2S(=O)(=O)N([C@@H](C)CO)C[C@H]1C,-1,·,·,·
O=C(Nc1cccc(C(F)(F)F)c1)Oc1ccc(Cl)c2cccnc12,-8,69*,-10,115
Cc1cc(C(=O)N2CCc3c([nH]c4ccccc34)C2c2cccc(Cl)c2)nn1C (centres undefined),-5,56*,-1,53
Cc1ccc(N(CC(=O)Nc2ccc(-c3nc4ccc(C)cc4s3)cc2)S(C)(=O)=O)cc1,0,7,2,22
COc1cc(OC)c(OC)cc1/C=N/Nc1nc2ccccc2[nH]1,20,-25,0,9
SMILES,ARNT-TACC3 inh,T cruzi repl,HIF activator,AI-2 QS mod
O=C(C1=C[C@@H](C2CC2)C[C@@H](OCCCCO)O1)N1CCN(Cc2ccc3c(c2)OCO3)CC1,7,-5,40*,16
Cn1cc(Cl)c(C(=O)Nc2cnn(Cc3ccc(F)cc3)c2)n1,-3,3,4,-81*
C[C@@H](NC(=O)C[C@@H]1CC[C@@H]2[C@H](COC[C@@H](O)CN2Cc2cc(F)ccc2F)O1)c1ccccc1,-7,·,·,·
CN(C)c1ccc(N/C=C/C(=O)c2ccc(F)cc2)cc1,18,60*,3,5
CCCCNc1nc(N(C)c2ccccc2)nc(-n2ccnc2)n1,-5,61*,-1,34
COc1cccc(-c2cnc3c(c2)C(=O)N([C@@H](C)CO)C[C@H](C)[C@@H](CN(C)Cc2ccc(F)cc2)O3)c1,1,·,·,·
CN1CCN(C(=O)[C@@H]2[C@@H](CO)[C@@H]3Cn4c(ccc(C5=CCCC5)c4=O)[C@H]2N3S(C)(=O)=O)CC1,9,·,·,·
COc1ccc(/C=C2\SC(=N)N(c3nccs3)C2=O)cc1OC,12,58*,0,19
CC(=O)c1ccc(NC(=O)c2ccc([N+](=O)[O-])o2)cc1,-5,6,1,-91*
N#CCC(=O)NNC(=S)NC(=O)C(c1ccccc1)c1ccccc1,40,-3,0,25
C[C@@H]1CN([C@H](C)CO)C(=O)c2cc(NC(=O)C3CCCCC3)ccc2O[C@@H]1CN(C)C(=O)NC1CCCCC1,-6,·,·,·
CN(CC(=O)Nc1ccccc1Cl)C(=O)COC(=O)c1ccc(Cl)cc1[N+](=O)[O-],13,-7,0,-94*
COC(=O)c1ccc(S(=O)(=O)NNC(=O)c2ccc(S(=O)(=O)N3CCCCC3)cc2)cc1,22,-10,0,20
O=C(COC(=O)c1ccccc1C(=O)c1ccc(Cl)c([N+](=O)[O-])c1)NC1CC1,-8,63*,-1,10
COc1cc(NC(=O)C23CC4CC(C2)CC(n2cnc([N+](=O)[O-])n2)(C4)C3)cc(OC)c1,3,34,0,-23
Nc1ccccc1C#CC(=O)c1ccccc1,-7,?,-2,-90*
C/C(CC(C)(C)C1CCCCC1)=N\NC(N)=S,10,56*,0,2
CN(CCNC(=O)C1CC(=O)N(c2ccc(F)c(Cl)c2)C1)Cc1ccccc1 (centres undefined),0,60*,0,-1
CN1C(=O)c2oc3ccccc3c(=O)c2C1c1ccncc1 (centres undefined),93*,-9,0,24
COc1cc(OC)cc(C(=O)OCC(=O)Nc2nnc(-c3ccccc3)o2)c1,5,·,·,·
C[C@@H]1CCCCO[C@H](CN(C)C(=O)Nc2cccc3ccccc23)[C@H](C)CN([C@@H](C)CO)C(=O)c2cc(NS(C)(=O)=O)ccc2O1,3,·,·,·
Cc1nc(C(=O)Nc2ccc(Cl)cc2Cl)nn1-c1cc(OC(C)C)c(Cl)cc1Cl,3,32,15*,17
CC(C)c1cccc(O)c(=O)c1,-25,-5,0,-1
CCCn1ncc(CN2CCC(C(=O)Nc3cccc(-c4cccc(F)c4)c3)CC2)c1C,·,57*,0,12
Cc1ccc(C)c(OCCCCCn2ccnc2)c1,1,72*,0,1
COc1ccccc1CN1CCCC(CNC(=O)c2cccc3ccccc23)C1 (centres undefined),-8,61*,-12,21
COc1ccc(CSc2nnc3[nH]c(=O)cc(N)n23)cc1,12,-9,0,-80*
